Measurements as given in ChEMBL document CHEMBL1781895, “Lipid-like sulfoxides and amine oxides as inhibitors of mast cell activation” (Eur J Med Chem, 2011).
pIC50: −log10 of the molar value.

Key:
RBL-2H3 [1] = assay: Inhibition of anti-DNP-IgE-induced degranulation in rat RBL2H3 cells assessed as beta-hexosaminidase release at 25 uM after 30 mins by fluorescence assay; assay type: functional; conditions: RBL-2H3, 0.5 h
Method in brief: (§1)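 RBL-2H3 cells grown in 70% MEM with Earle's salts/20% RPMI 1640/10% FBS/2 mM L-glutamine, sensitised overnight with anti-DNP IgE ([…]), washed in Tyrode's buffer, preincubated 1 h at 37 °C with or without compound, then challenged with DNP-HSA for 15 min. Supernatant β-hexosaminidase read with 4-methylumbelliferyl-N-acetyl-β-D-glucosaminide (2.5 mM, citrate, 30 min, 37 °C), fluorescence 365/440 nm; duplicate aliquots.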

[2] = Cytotoxicity at rat RBL2H3 cells assessed as maximum tolerated concentration by lactate dehydrogenase release assay; assay type: cell-based; conditions: RBL-2H3 cells, read-out: Activity
RBL-2H3 [3] = assay: Inhibition of anti-DNP-IgE-induced degranulation in rat RBL2H3 cells assessed as beta-hexosaminidase release after 30 mins by fluorescence assay; assay type: functional, cell-based; conditions: RBL-2H3, 0.5 h; method in brief: as §1

| SMILES | inhibition at 25 µM (RBL-2H3 [1]) | MNTC [2] | pIC50 (RBL-2H3 [3]) |
| --- | --- | --- | --- |
| CCCCCCCCCCCC[S+]([O-])c1ccccc1[S+](C)[O-] (configuration not stated) | 72% | 100 µM |  |
| CCCCCCCCCCCC[S+](C)[O-] (configuration not stated) [DODECYL METHYL SULFOXIDE] | 66% | 100 µM |  |
| CCCCCCCCCCCCCC[N+](C)(C)[O-] | 95% | 100 µM | 4.97 |
| CCCCCCCCCCCC[N+](C)(C)[O-] | 40% |  |  |
| CCCCCCCCCCCC[S+]([O-])C1CCCCC1OC(C)=O (configuration not stated) | 73% | 100 µM |  |
| CCCCCCCCCCCC[S+]([O-])c1ccccc1O (configuration not stated) | 30% | 100 µM |  |
| CCCCCCCCCCCCCCCCCCCCc1ccc(S(N)(=O)=O)cc1 | 12% |  |  |
| CCCCCCCCCCCCC1[S+]([O-])CCC[S+]1[O-] (configuration not stated) | 80% | 100 µM | 4.97 |
| CCCCCCCCCCCC[S+]([O-])CC[S+]([O-])CC (configuration not stated) | 51% | 100 µM |  |
| CCCCCCCCCCCCCCCC(=O)OC[C@H](O)[C@H]1OC(=O)C(O)=C1O [ASCORBYL PALMITATE] | 38% |  |  |
| CCCCCCCCCCCCCCCCC(C(=O)O)C(O)(CC(=O)O)C(=O)O (configuration not stated) | 36% |  |  |
| CCCCCCCCCCCC[S+]([O-])[C@@H]1CCCC[C@H]1O (relative stereo) | 69% | 100 µM |  |
